High-throughput results: PubChem, Broad Institute
Hits are enriched below; roughly 3.5% of the tested compounds scored in any of these assays.
Env fusion inh: inhibitors of HIV-1 Env-driven cell-cell fusion, primary screen, HeLa-JRFL effector, CEM21 target cells, luciferase; inhibition, % at 12.3 µM; 360,000 compounds, 1.1% hits; AID 651610, 2012;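 active = mean replicate inhibition score of at least 50 and every replicate individually at or above 50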;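 also: 0% = plate neutral controls and 100% = maraviroc near 300 nM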
esBAF inh: Bmi1 luciferase reporter increase in mESCs, primary screen, esBAF inhibitor project, mouse ES cells, Bmi1 luciferase knock-in, single point. 24 h; 100% = twice the neutral-well signal. reporter increase, % at 12.5 µM. 350,000 compounds, 2% hits. AID 602393, 2012; in the data active = activation above about 40%;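 also: 0% = median of the plate's neutral control wells and 100% = double that signal; a rise in the Bmi1 reporter signal indicates esBAF inhibition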
ERAP1 HTS inh: human ERAP1 aminopeptidase inhibitors, primary screen, biochemical, single point, plate reader. Endoplasmic reticulum aminopeptidase 1 (Homo sapiens), Q9NZ08. recombinant ERAP1, Leu-AMC fluorescence, 60 min. inhibition, % at 10.7 µM. 340,000 compounds, 0.15% hits;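 active = mean replicate inhibition of at least 30%, or all replicates individually reaching that 30% level; inactive = mean below 30% and not every replicate reaching it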;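 also: 0% = neutral control wells and 100% = L-leucinethiol positive control wells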
MITF TRPM1 HTS: activators of MITF-driven TRPM1 promoter reporter, primary screen, cell-based, SK-MEL-5, luciferase, single point; SK-MEL-5 TRPM1-promoter luciferase, 24 h; % of positive control, neutral wells = 0; activation, % at 12.5 µM; 300,000 compounds, 0.75% hits; AID 588334, 2011;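 active = mean activation of at least 80% with every replicate also reaching 80%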;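 also: 0% = neutral control wells and 100% = parthenolide positive control wells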
Cneo AK release: Cryptococcus neoformans cell lysis inducers, primary screen, AK release luminescence, single concentration. C. neoformans lysis, adenylate kinase release luminescence, 4 h; normalised: neutral wells 0, clomiphene wells 100. lysis activity, % at 15 µM. 360,000 compounds, 0.2% hits;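 active = mean lysis activity across replicates of at least 80%, whatever share of replicates individually reach that level; inactive = mean lysis activity below 80%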
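Material: C. neoformans cells; Schedule: 4 h static compound exposure, 37 °C, read 1 h post-reagent; Measured by: adenylate kinase release luminescence; Read-out: signal increase indicating cell lysis; Controls: Clomiphene as positive lysis control.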
Wnt act: Wnt/beta-catenin pathway activators, primary screen, cell-based, plate reader, single point. Wnt/beta-catenin reporter cell assay, activator. activation, % at 9.35 µM. 300,000 compounds, 1.2% hits. AID 743398, 2014; in the data active = activation above about 30%, passing the limit was not always enough;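 also: 0% = neutral control wells and 100% = positive control wells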
Numbers without * were called inactive; ? = inconclusive; . = no result given; [ ] = another dose, or the depositor's remark.

SMILES | Env fusion inh | esBAF inh | ERAP1 HTS inh | MITF TRPM1 HTS | Cneo AK release | Wnt act
Cc1ccc(C(=O)Nc2cccnc2Cl)cc1Cl | -22.1 | 53.9* | -1.3 | 38.3 | -0.9 | 14.3
O=C(Cc1ccc(F)cc1)NCC1CCCO1 (centres undefined) | -12.8 | -4.2 | -1.5 | -3.1 | 0.7 | -0.4
C[C@@H]1CN([C@@H](C)CO)C(=O)c2cc(NC(=O)Nc3ccccc3)ccc2O[C@H]1CN(C)C(=O)Nc1ccccc1 | -9.9[16.7 µM] | 6.5 | 1.1 | . | -4.5 | .
CC1(C)CC(=O)C=C(c2ccc(-c3ccccc3)cc2)C1=O | -38.7 | 77.8* | . | . | -3.5 | -1.8
COc1ccc(-c2nc3c4ccccc4[nH]c(=O)n3n2)cc1 | -128.4 | 45.7* | . | . | -1.1 | 59.3*
COc1cccc(S(=O)(=O)N[C@@H]2CC[C@@H](CC(=O)NC3CCC3)O[C@@H]2CO)c1 | 3.7[16.7 µM] | -1.8 | -1.3 | . | 1.9 | .
Cc1occc1C(=O)NCCc1cccc(Cl)c1 | . | 52.0* | . | 65.5 | 1.8 | .
O=C(C[C@H]1CC[C@H](NC(=O)c2ccccn2)[C@@H](CO)O1)NCc1cc(F)cc(F)c1 | 10.9[16.7 µM] | -4.2 | -3.3 | . | 3.6 | .
Cc1ccc2cc(CCNC(=O)c3ccco3)c(=O)[nH]c2c1C | -27.4 | -28.9 | . | 104.0* | -1.3 | ?
CC(=O)Nc1cccc(-c2nc3ccc(NC(C)=O)cc3s2)c1 | -81.4 | 54.1* | -4.6 | 90.5* | . | ?
C/C(=N/NC(=O)c1cccs1)c1cccc(NC(=O)C2CC2)c1 | . | 37.9 | . | 21.9 | -1.1 | .
COc1ccc(NC(=O)c2cccs2)c([N+](=O)[O-])c1 | . | 86.3* | . | 45.8 | 2.2 | .
O=C(NCC1CCCCC1)c1cc2ccccc2cc1O | 2.5 | 54.0* | 1.0 | 28.9 | -17.6 | 17.2
CN(C)CC(=O)Nc1ccc2c(c1)[C@H]1C[C@H](CC(=O)NC3CCCC3)O[C@H](CO)[C@H]1O2 | 12.3[16.7 µM] | 3.9 | -3.4 | . | 0.5 | .
C[C@H]1CN([C@@H](C)CO)C(=O)CCCn2cc(nn2)CO[C@@H]1CN(C)Cc1ccc2c(c1)OCCO2 | 6.6[16.7 µM] | -6.7 | 1.8 | . | -2.2 | .
CC(C)c1ccc(NC(=O)c2cc(Br)ccc2Br)cc1 | 3.6 | 71.8* | -0.2 | 29.1 | . | -0.9
NC(=O)CSc1nnc(-c2ccccn2)n1Cc1ccco1 | 10.7 | -4.2 | 3.7 | . | -9.8 | 1.8
CCOC(=O)c1sc2nc3n(c(=O)c2c1C)CCCCC3 | . | 68.1* | . | ? | -3.3 | .
Cc1ccc(CNc2cccnc2)cc1 | -7.9 | 57.8* | 2.9 | 47.3 | -2.1 | 0.3
CC(=O)Oc1ccc(-c2csc(Nc3cccc(C)n3)n2)cc1 | -52.3 | 65.2* | -4.0 | . | -1.2 | 15.3
COc1ccc(-c2nc3c(Br)c(N)c(Br)cc3o2)cc1 | . | . | 4.9 | -0.3 | -1.5 | 24.5
C[C@H](CO)N1C[C@H](C)[C@@H](CN(C)C(=O)c2ccc(F)cc2)Oc2ncc(C#CC3CC3)cc2C1=O | 4.4[16.7 µM] | 3.1 | 0.3 | . | -3.9 | .
O=C([C@H]1[C@H](CO)[C@H]2Cn3c(cccc3=O)[C@@H]1N2CC1CCCCC1)N1CCOCC1 | . | -0.3 | 0.3 | . | 44.8 | .
C[C@H]1CCCCO[C@@H](CN(C)C(=O)Cc2ccccc2)[C@@H](C)CN([C@@H](C)CO)C(=O)c2cc(NS(=O)(=O)c3cn(C)cn3)ccc2O1 | -6.7[16.7 µM] | 9.0 | -3.4 | . | 1.2 | .
CC1CCN(C(=O)c2cc3nc(-c4ccccc4)cc(-c4ccccc4)n3n2)CC1 | 76.8* | 0.7 | . | 5.3 | 0.2 | -3.1
SMILES | Env fusion inh | esBAF inh | ERAP1 HTS inh | MITF TRPM1 HTS | Cneo AK release | Wnt act
COCC(=O)N(C)C[C@@H]1Oc2cc(-c3ccccc3F)ccc2S(=O)(=O)N([C@H](C)CO)C[C@@H]1C | -4.6[16.7 µM] | 0.9 | -2.2 | . | 4.7 | .
Clc1ccccc1-c1nc(-c2ccccc2)n[nH]1 | -133.4 | 36.6 | . | 48.7 | -6.1 | 63.6*
COc1cccc(CN(C)C(=O)c2ccc(OCC(=O)Nc3cccc(C(F)(F)F)c3)c(OC)c2)c1 | 15.2 | 2.9 | -2.7 | -41.6 | 2.8 | -10.0
Nc1ccc2nc(NC(=O)C3CCCCC3)sc2c1 | -42.4 | 51.6* | -1.2 | 60.4 | -11.7 | 48.4*
Cn1c(=O)oc2cc(S(=O)(=O)N3CCCC3)ccc21 | 62.3* | -6.0 | 0.1 | . | -0.8 | -0.3
C[C@H]1CN([C@@H](C)CO)S(=O)(=O)c2ccc(C#Cc3ccc(F)cc3)cc2O[C@@H]1CN(C)C(=O)NC1CCCC1 | 42.6[16.7 µM] | -5.8 | 0.4 | . | -0.3 | .
